We go through 5 molecules from article PMC4306484 (ACS Chemical Neuroscience, 2014).

Marks after values point to notes of the source that are not given here.

The target in assay [1] is T1, rat mGlu8 (Rattus norvegicus, UniProt P70579). The assay is described as follows: Thallium flux assay, HEK293 cells expressing rat mGlu8 and GIRK1/2 channels. It counts as cell-based.
In a further assay the target is human mGlu4 (Homo sapiens, UniProt Q14833). The assay is described as follows: Calcium mobilization assay, human mGlu4/Gqi5/CHO cells. The format is cell-based. As to conditions: for Kb / log α (affinity cooperativity) / log β (efficacy cooperativity) / α / β: calcium assay. For orientation: Calcium flux is commonly read through the fluorescence of an indicator in the cells.
Chain of human mGlu4 (Q14833 33-912): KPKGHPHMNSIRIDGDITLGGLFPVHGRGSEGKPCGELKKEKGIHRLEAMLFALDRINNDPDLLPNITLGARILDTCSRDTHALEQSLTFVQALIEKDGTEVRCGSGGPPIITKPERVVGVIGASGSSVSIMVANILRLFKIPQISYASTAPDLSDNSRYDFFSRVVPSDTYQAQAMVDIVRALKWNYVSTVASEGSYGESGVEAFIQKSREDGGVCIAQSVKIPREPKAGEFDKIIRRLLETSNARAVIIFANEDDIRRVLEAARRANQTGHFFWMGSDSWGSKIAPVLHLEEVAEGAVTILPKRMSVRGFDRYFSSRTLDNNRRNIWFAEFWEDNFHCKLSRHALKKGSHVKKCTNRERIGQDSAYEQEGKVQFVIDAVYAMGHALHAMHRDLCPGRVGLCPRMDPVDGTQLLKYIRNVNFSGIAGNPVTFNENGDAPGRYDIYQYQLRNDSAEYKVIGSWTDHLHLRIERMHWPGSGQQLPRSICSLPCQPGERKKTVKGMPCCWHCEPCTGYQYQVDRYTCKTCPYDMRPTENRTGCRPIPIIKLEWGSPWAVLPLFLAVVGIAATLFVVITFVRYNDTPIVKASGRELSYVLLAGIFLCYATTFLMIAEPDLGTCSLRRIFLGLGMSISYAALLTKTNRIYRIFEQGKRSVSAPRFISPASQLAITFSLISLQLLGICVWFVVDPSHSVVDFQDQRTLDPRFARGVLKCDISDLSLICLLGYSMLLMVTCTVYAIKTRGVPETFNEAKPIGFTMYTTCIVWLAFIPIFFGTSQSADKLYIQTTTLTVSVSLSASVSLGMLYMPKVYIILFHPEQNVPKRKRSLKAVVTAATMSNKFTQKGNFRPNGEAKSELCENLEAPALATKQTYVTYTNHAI

In the next assay the target is rat mGlu7 (Rattus norvegicus, UniProt P35400). The assay is described as follows: Calcium mobilization assay, rat mGlu7/Gα15/HEK cells. The format is cell-based. As to conditions: for Kb / log α (affinity cooperativity) / log β (efficacy cooperativity) / log τB / α / β / τB: calcium assay.
Chain of rat mGlu7 (P35400 35-915): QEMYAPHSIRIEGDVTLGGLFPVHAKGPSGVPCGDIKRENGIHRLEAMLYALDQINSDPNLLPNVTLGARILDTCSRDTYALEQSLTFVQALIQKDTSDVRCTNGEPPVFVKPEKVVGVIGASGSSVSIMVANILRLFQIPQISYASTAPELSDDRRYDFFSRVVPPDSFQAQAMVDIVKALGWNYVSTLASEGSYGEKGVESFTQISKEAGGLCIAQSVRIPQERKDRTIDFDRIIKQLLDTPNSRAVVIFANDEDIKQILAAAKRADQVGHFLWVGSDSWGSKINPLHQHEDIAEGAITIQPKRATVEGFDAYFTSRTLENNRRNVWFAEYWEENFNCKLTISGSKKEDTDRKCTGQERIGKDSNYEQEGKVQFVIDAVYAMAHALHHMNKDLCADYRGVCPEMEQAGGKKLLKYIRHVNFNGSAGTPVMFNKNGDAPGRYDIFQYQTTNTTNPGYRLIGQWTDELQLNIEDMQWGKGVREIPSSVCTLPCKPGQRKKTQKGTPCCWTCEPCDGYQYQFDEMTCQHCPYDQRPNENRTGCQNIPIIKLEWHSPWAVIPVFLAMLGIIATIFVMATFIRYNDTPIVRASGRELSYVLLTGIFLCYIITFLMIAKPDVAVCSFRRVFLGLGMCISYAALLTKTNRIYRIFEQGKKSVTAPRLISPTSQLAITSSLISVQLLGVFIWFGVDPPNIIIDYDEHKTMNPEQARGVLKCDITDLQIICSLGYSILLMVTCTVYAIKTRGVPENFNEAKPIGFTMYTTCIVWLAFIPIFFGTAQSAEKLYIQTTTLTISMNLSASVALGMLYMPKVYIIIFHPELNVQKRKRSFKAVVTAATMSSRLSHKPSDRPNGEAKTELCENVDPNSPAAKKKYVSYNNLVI
Assay [2] has as its target T1, rat mGlu8. Nature of the assay: Calcium mobilization assay, rat mGlu8/Gα15/HEK cells. The format is cell-based. The settings on record: for Kb / log α (affinity cooperativity) / log β (efficacy cooperativity) / log τB / α / β / τB: calcium assay.
The next assay concerns the target rat mGlu2 (Rattus norvegicus, UniProt P31421). The assay is described as follows: Fold-shift assay in rat mGlu2/Gα15-expressing cells. The format is cell-based. The settings on record: listed as VU0155094.
For a further assay, the system named is SC-CA1 synapse. Nature of the assay: Extracellular field potential recordings. Set-up: species or system C57BL6/J mice. The settings on record: for effect on fEPSP slope: agonist alone: 3 μM LSP1-2111, 1 μM DCPG or 30 μM LSP4-2022. The method, boiled down: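 Coronal hippocampal slices (400 μm) from six-week-old male mice anesthetized with isoflurane, cut in ice-cold sucrose solution. Slices recovered in NMDG-HEPES (15 min, 32 °C), then in ACSF (≥1 h, RT), and were perfused with 32 °C ACSF. CA1 stratum radiatum recordings used paired pulses (100 μs, 20 ms apart, 0.05 Hz). After 10 min baseline, drugs in ACSF were given for 5 or 10 min; PAM was preapplied 5 min, then coapplied with agonist. Slopes from three sweeps were averaged and normalized to predrug baseline. Paired-pulse ratio was second/first slope. N = 3–4; mean ± SEM.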

The target of the next assay is mGlu4 (Rattus norvegicus, UniProt P31423). Nature of the assay: Thallium flux assay, cells expressing mGlu4 and GIRK1/2. The format is cell-based. As to conditions: GIRK assay.
Chain of mGlu4 (P31423 33-912): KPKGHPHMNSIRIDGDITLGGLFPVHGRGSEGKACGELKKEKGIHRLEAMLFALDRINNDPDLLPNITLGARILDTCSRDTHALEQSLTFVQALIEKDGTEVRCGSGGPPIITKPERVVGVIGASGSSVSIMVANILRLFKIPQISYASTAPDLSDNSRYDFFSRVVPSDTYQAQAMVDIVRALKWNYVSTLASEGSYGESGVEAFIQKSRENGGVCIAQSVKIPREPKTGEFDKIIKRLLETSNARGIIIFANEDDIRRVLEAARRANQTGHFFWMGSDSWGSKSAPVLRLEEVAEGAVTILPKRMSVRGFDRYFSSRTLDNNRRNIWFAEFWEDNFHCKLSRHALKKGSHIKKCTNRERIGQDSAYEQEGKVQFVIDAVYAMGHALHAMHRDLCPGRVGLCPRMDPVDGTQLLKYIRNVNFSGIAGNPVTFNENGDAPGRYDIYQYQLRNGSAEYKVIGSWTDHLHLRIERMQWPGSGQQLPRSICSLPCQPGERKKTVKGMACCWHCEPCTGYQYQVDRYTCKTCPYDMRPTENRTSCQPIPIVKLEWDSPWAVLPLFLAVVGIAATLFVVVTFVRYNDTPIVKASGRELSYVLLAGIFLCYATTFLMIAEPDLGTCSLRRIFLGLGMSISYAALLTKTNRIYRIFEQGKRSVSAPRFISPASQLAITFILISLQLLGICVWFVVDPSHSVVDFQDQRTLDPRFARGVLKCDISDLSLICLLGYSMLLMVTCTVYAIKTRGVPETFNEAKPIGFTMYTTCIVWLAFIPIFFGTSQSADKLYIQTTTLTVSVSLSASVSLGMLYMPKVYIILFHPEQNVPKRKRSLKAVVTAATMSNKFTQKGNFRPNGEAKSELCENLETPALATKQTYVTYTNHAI

T1 sequence (P70579 34-908): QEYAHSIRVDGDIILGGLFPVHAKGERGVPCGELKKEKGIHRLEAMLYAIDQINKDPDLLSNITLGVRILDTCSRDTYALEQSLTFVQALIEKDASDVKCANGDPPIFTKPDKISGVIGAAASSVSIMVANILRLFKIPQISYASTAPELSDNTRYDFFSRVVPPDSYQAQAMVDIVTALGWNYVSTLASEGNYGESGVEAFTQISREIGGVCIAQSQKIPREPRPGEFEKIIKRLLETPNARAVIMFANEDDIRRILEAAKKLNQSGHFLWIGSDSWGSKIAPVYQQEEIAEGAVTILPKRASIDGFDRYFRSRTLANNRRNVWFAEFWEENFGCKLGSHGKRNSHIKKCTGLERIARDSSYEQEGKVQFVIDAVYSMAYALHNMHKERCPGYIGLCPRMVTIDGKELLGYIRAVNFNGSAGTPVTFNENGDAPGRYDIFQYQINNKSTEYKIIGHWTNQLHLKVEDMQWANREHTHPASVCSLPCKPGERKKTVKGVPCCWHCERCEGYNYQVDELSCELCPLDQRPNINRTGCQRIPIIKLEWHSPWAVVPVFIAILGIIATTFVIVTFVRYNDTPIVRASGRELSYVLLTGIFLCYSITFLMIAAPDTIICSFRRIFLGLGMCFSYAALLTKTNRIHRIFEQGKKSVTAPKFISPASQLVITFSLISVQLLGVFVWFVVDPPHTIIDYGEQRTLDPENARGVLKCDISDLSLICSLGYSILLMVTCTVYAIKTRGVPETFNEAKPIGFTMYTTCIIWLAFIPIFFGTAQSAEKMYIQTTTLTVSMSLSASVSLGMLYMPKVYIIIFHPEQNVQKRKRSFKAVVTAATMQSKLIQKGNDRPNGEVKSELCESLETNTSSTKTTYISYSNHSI
Chain of rat mGlu2 (P31421 19-872): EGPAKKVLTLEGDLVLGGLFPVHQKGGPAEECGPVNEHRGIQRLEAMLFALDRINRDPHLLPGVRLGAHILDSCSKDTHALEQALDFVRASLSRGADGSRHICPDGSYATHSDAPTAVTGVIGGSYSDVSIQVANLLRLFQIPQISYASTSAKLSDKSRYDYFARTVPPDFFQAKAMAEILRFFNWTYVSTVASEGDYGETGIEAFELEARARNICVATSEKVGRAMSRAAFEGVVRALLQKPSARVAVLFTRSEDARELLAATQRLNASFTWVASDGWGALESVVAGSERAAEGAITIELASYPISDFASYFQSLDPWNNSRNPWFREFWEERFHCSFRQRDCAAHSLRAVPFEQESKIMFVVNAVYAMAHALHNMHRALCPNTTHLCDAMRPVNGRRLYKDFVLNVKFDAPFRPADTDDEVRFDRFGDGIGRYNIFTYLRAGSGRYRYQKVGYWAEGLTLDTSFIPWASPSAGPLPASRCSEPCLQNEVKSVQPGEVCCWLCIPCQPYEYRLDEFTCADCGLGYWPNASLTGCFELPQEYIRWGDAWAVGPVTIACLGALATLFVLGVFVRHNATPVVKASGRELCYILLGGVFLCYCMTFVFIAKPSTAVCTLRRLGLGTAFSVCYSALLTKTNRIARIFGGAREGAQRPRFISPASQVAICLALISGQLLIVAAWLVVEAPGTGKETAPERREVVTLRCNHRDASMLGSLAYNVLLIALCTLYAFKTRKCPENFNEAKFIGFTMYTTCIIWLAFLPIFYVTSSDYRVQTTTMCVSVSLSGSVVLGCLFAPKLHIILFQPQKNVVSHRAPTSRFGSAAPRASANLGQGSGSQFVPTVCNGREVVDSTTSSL

On rat mGlu8 [1], `COC(=O)c1ccc(-n2c(C)cc(C(=O)CSc3ccc(NC(C)=O)cc3)c2C)cc1` [Compound 1, methyl 4-(3-(2-((4-acetamidophenyl)thio)acetyl)-2,5-dimethyl-1H-pyrrol-1-yl)benzoate] gave a half-maximal effective concentration (EC50) of 1.62 µM. The “agonist activity in the absence of glutamate” value at rat mGlu8 [1] is “did not exhibit agonist activity”. The Kb on human mGlu4 (KB, agonist Glu) is 13.3 µM; on human mGlu4 (KB, agonist L-AP4), 13.2 µM; at human mGlu4 (KB, agonist LSP4-2022), 10.6 µM; at human mGlu4 (pKB, agonist L-AP4, eq 2), 13.2 µM; at rat mGlu7 (KB, agonist LSP4-2022) it was 8 µM; at rat mGlu7 (pKB, agonist Glu, eq 2), 17 µM. Also, the Kb is 4.17 µM at rat mGlu7 (pKB, agonist L-AP4, eq 2); 8.6 µM on rat mGlu8 [2] (agonist Glu); 14.7 µM at rat mGlu8 [2] (agonist L-AP4); 14 µM at rat mGlu8 [2] (agonist LSP4-2022). For the same molecule, the “log α (affinity cooperativity)” value is recorded as 0.28 ± 0.07 at human mGlu4 (agonist Glu); “–0.15 ± 0.30 ^k” at human mGlu4 (agonist L-AP4); 0.17 ± 0.13 ^l on human mGlu4 (agonist LSP4-2022); 0.58 ± 0.13 at rat mGlu7 (agonist Glu); 0.39 ± 0.21 on rat mGlu7 (agonist L-AP4); 0.82 ± 0.26 ^l at rat mGlu7 (agonist LSP4-2022). Further, the “log α (affinity cooperativity)” value at rat mGlu8 [2] (agonist Glu) was 0.61 ± 0.39; on rat mGlu8 [2] (agonist L-AP4), 0.92 ± 0.08 ^k; on rat mGlu8 [2] (agonist LSP4-2022) it was 0.93 ± 0.06 ^l. The “log β (efficacy cooperativity)” value is 0.16 ± 0.08 ^f ^h at human mGlu4 (agonist Glu); 0.67 ± 0.27 ^f ^i on human mGlu4 (agonist L-AP4); 0.33 ± 0.07 ^j on human mGlu4 (agonist LSP4-2022); 0.68 ± 0.12 ^g ^h at rat mGlu7 (agonist Glu); 0.07 ± 0.03 ^g ^i on rat mGlu7 (agonist L-AP4); “–0.10 ± 0.10 ^g ^j” at rat mGlu7 (agonist LSP4-2022). Besides, the “log β (efficacy cooperativity)” value on rat mGlu8 [2] (agonist Glu) is on record as 0.08 ± 0.02 ^h; on rat mGlu8 [2] (agonist L-AP4), 0.05 ± 0.03 ^i; on rat mGlu8 [2] (agonist LSP4-2022), 0.05 ± 0.06 ^j. Also, the α is 1.9 at human mGlu4 (agonist Glu); 0.71 on human mGlu4 (agonist L-AP4); 1.5 at human mGlu4 (agonist LSP4-2022); 3.8 on rat mGlu7 (agonist Glu); 2.4 at rat mGlu7 (agonist L-AP4); 6.6 on rat mGlu7 (agonist LSP4-2022). Besides, the α on rat mGlu8 [2] (agonist Glu) is listed as 4.1; at rat mGlu8 [2] (agonist L-AP4) it was 8.3; at rat mGlu8 [2] (agonist LSP4-2022) it was 8.6. The β at human mGlu4 (agonist Glu) amounted to 1.4; on human mGlu4 (agonist L-AP4), 4.7; at human mGlu4 (agonist LSP4-2022), 2.1; on rat mGlu7 (agonist Glu) it was 4.8; on rat mGlu7 (agonist L-AP4) it was 1.2; at rat mGlu7 (agonist LSP4-2022) it was 0.8. For the same molecule, the β is 1.2 at rat mGlu8 [2] (agonist Glu), 1.1 at rat mGlu8 [2] (agonist L-AP4) and 1.1 at rat mGlu8 [2] (agonist LSP4-2022). Moreover, on rat mGlu7 (calcium), the “fold greater modulator affinity with L-AP4 than with glutamate as agonist” value worked out at 4 fold. The “log τB” value at rat mGlu7 (agonist Glu) is given as “–0.17 ± 0.03”; at rat mGlu7 (agonist L-AP4), “–0.09 ± 0.04”; on rat mGlu7 (agonist LSP4-2022), “–0.22 ± 0.06”; on rat mGlu8 [2] (agonist Glu) it was “–0.12 ± 0.03”; at rat mGlu8 [2] (agonist L-AP4), “–0.14 ± 0.04”; at rat mGlu8 [2] (agonist LSP4-2022) it was “–0.10 ± 0.06”. Moreover, the τB at rat mGlu7 (agonist Glu) is recorded as 0.81; on rat mGlu7 (agonist LSP4-2022), 0.61; on rat mGlu8 [2] (agonist Glu) it was 0.75; on rat mGlu8 [2] (agonist L-AP4), 0.73; at rat mGlu8 [2] (agonist LSP4-2022), 0.80. Further, the “shift of glutamate concentration-response (PAM or NAM activity) at mGlu2” value at rat mGlu2 is “inactive”. Also, in the assay with SC-CA1 synapse (PAM and LSP4-2022 applied together), the “effect on paired-pulse ratio” value is reported as “increases the paired-pulse ratio”.

On to `O=C(Nc1ccc(Oc2ccc(Cl)cn2)c(Cl)c1)c1ccccn1` [Compound 20, N-(3-chloro-4-((5-chloropyridin-2-yl)oxy)phenyl)picolinamide], for which, on mGlu4 (agonist Glu), the “log αβ (combined cooperativity)” value is on record as 0.54 ± 0.06 ^i, the αβ came to 3.5 and the Kb came to 0.306 µM. At mGlu4 (agonist L-AP4), the “log αβ (combined cooperativity)” value is on record as 0.58 ± 0.04 ^j, the αβ is given as 3.8 and the Kb turned out to be 0.304 µM. Further, at mGlu4 (agonist LSP4-2022), the “log αβ (combined cooperativity)” value is 0.54 ± 0.003 ^k, the αβ came out at 3.5 and the Kb amounted to 0.268 µM.

`N[C@H](C(=O)O)c1ccc(C(=O)O)c(C(=O)O)c1` [DCPG, (S)-3,4-dicarboxyphenylglycine]: the “effect on fEPSP slope” value in the assay on SC-CA1 synapse is “has no effect on fEPSP slope”.

For `COc1cc(C(O)P(=O)(O)CC[C@H](N)C(=O)O)cc([N+](=O)[O-])c1O` (stereo partly drawn) [LSP1-2111, (2S)-2-amino-4-[hydroxy[hydroxy(4-hydroxy-3-methoxy-5-nitro-phenyl)methyl]phosphoryl]butanoic acid], the “effect on fEPSP slope” value in the assay with SC-CA1 synapse is given as “has no effect on fEPSP slope”.

As to `N[C@@H](CCP(=O)(O)C(O)c1ccc(OCC(=O)O)cc1)C(=O)O` (stereo partly drawn) [LSP4-2022, (2S)-2-amino-4-(((4-(carboxymethoxy)phenyl)(hydroxy)methyl)(hydroxy)phosphoryl)butanoic acid, reference compound], the “Fold ΔpKA vs. Glu (fold higher affinity than glutamate)” value at human mGlu4 (calcium) is 9 fold. Besides, on rat mGlu8 [2] (calcium), the “fold lower affinity compared to glutamate” value amounted to 10 fold. For the same molecule, the “effect on paired-pulse ratio” value in the assay with SC-CA1 synapse (30 μM LSP4-2022 alone) is “causes an increase in paired-pulse ratio”. Also, the “effect on fEPSP slope” value with SC-CA1 synapse is “causes a decrease in the fEPSP slope”.

Broadly, the EC50 is the concentration at which the effect is half-maximal.
